Laboratory results reported in ChEMBL document CHEMBL1151695, “Design, synthesis and preliminary pharmacological evaluation of new analogues of DM232 (unifiram) and DM235 (sunifiram) as cognition modulators” (Bioorg Med Chem, 2008).
Calls of active or inactive are those of the source. The rule behind the calls is not given here.

What was measured:
Mus musculus [1] = organism: Mus musculus; assay: Toxicity in mouse assessed as spontaneous motility and inspection activity after 5 mins by hole board test; type: organism-based; details: in vivo
Outline: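 Hole-board: 40 cm square plane with 16 holes of 3 cm, arranged 4×4. Each mouse placed centrally and free to move for […]. Photocells counted locomotion (spontaneous motility) and hole exploration, both as counts in 5 min. Compared with saline-treated mice.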

Mus musculus [2] = organism: Mus musculus; assay: Toxicity in mouse assessed as motor coordination after 45 mins by rotarod test; type: organism-based; details: in vivo, 0.75 h
Outline: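 Rota-rod: rod 30 cm long, 15 cm above the base, split into five sections, rotating at 16 rpm. Falls counted over 30 s. Mice with fewer than 3 or more than 6 falls in the pretest were rejected. Performance measured at pretest and 15, 30 and 45 min after test start. Compared with saline-treated mice.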

Mus musculus [3] = assay: Antiamnesic activity in mouse assessed as reversal of scopolamine-induced memory loss at 10 mg/kg, ip treated 20 mins before training session by passive avoidance test; type: functional, organism-based; set-up: dose 10 mg/kg
Outline: (§1)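 Step-through passive avoidance in mice: lit and dark compartments joined by a guillotine door. Entering the dark side drops the mouse 40 cm into 10 °C water, a non-painful punishment. Mice not entering within 60 s at training were excluded. Compound given ip at 1:10 dilution steps […], 20 min before training. Vehicle was saline or saline/DMSO 4:1. Scopolamine 1.5 mg/kg ip immediately after punishment. Retention tested next day. MED is the lowest dose reversing amnesia.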

Mus musculus [4] = assay: Antiamnesic activity in scopolamine-induced mouse assessed as latency time to enter dark room in training session at 10 mg/kg, ip treated 20 mins before training session by passive avoidance test; type: functional; details: route intraperitoneal; outline: as §1
Mus musculus [5] = assay: Effect on passive avoidance in mouse assessed as latency time to enter dark room in retention session at 0.01 mg/kg, ip treated 20 mins before training session; type: functional; details: route intraperitoneal
Outline: (§2)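 Same step-through passive avoidance without scopolamine. Punishment is a 40 cm fall into 10 °C water on entering the dark room. Mice not entering within 60 s at training were excluded. Compound given ip at 1:10 dilution steps, 20 min before training, in saline or saline/DMSO 4:1. Controls received an extra saline injection right after training. Latency to enter the dark room recorded at training and at next-day retention.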

Mus musculus [6] = assay: Antiamnesic activity in scopolamine-induced mouse assessed as latency time to enter dark room in retention session at 10 mg/kg, ip treated 20 mins before training session by passive avoidance test; type: functional; details: route intraperitoneal; outline: as §1
Mus musculus [7] = assay: Effect on passive avoidance in mouse assessed as latency time to enter dark room in training session at 0.01 mg/kg, ip treated 20 mins before training session; type: functional; details: route intraperitoneal; outline: as §2
Mus musculus [8] = assay: Antiamnesic activity in ip dosed mouse assessed as reversal of scopolamine-induced memory loss treated 20 mins before training session by passive avoidance test; type: functional; details: read-out: MED; outline: as §1
Mus musculus [9] = organism: Mus musculus; assay: Effect on passive avoidance in mouse treated 20 mins before training session; type: functional; details: read-out: MED; outline: as §2
Mus musculus [10] = assay: Antiamnesic activity in scopolamine-induced mouse assessed as latency time to enter dark room in training session at 0.01 mg/kg, ip treated 20 mins before training session by passive avoidance test; type: functional; details: route intraperitoneal; outline: as §1
Mus musculus [11] = assay: Antiamnesic activity in scopolamine-induced mouse assessed as latency time to enter dark room in retention session at 0.01 mg/kg, ip treated 20 mins before training session by passive avoidance test; type: functional; details: route intraperitoneal; outline: as §1
Mus musculus [12] = assay: Effect on passive avoidance in mouse assessed as latency time to enter dark room in training session at 0.1 mg/kg, ip treated 20 mins before training session; type: functional; details: route intraperitoneal; outline: as §2
Mus musculus [13] = assay: Effect on passive avoidance in mouse assessed as latency time to enter dark room in retention session at 0.1 mg/kg, ip treated 20 mins before training session; type: functional; details: route intraperitoneal; outline: as §2
Mus musculus [14] = assay: Antiamnesic activity in scopolamine-induced mouse assessed as latency time to enter dark room in retention session at 1.0 mg/kg, ip treated 20 mins before training session by passive avoidance test; type: functional; details: route intraperitoneal; outline: as §1
Mus musculus [15] = assay: Antiamnesic activity in scopolamine-induced mouse assessed as latency time to enter dark room in training session at 1.0 mg/kg, ip treated 20 mins before training session by passive avoidance test; type: functional; details: route intraperitoneal; outline: as §1
Mus musculus [16] = assay: Effect on passive avoidance in mouse assessed as latency time to enter dark room in training session at 1.0 mg/kg, ip treated 20 mins before training session; type: functional; details: route intraperitoneal; outline: as §2
Mus musculus [17] = assay: Effect on passive avoidance in mouse assessed as latency time to enter dark room in retention session at 1.0 mg/kg, ip treated 20 mins before training session; type: functional; details: route intraperitoneal; outline: as §2
Mus musculus [18] = assay: Effect on passive avoidance in mouse assessed as latency time to enter dark room in training session at 10 mg/kg, ip treated 20 mins before training session; type: functional; details: route intraperitoneal; outline: as §2
Mus musculus [19] = assay: Effect on passive avoidance in mouse assessed as latency time to enter dark room in retention session at 10 mg/kg, ip treated 20 mins before training session; type: functional; details: route intraperitoneal; outline: as §2
Mus musculus [20] = assay: Antiamnesic activity in scopolamine-induced mouse assessed as latency time to enter dark room in training session at 0.1 mg/kg, ip treated 20 mins before training session by passive avoidance test; type: functional; details: route intraperitoneal; outline: as §1
Mus musculus [21] = assay: Antiamnesic activity in scopolamine-induced mouse assessed as latency time to enter dark room in retention session at 0.1 mg/kg, ip treated 20 mins before training session by passive avoidance test; type: functional; details: route intraperitoneal; outline: as §1

SMILES	Activity (Mus musculus [1])	Activity (Mus musculus [2])	Activity (Mus musculus [3])	minimal effective dose (Mus musculus [8]) [mg/kg]	minimal effective dose (Mus musculus [9]) [mg/kg]	further results
CC(=O)N[C@H]1CC[C@H](NC(=O)c2ccccc2)CC1	Non-toxic	Non-toxic	inactive			
CC(C)S(=O)(=O)N[C@H]1CC[C@H](NC(=O)c2ccccc2)CC1	Non-toxic	Non-toxic	inactive			
CCC(=O)Nc1ccc(NS(=O)(=O)C(C)C)cc1	Non-toxic	Non-toxic	inactive			
CC(=O)N[C@H]1CC[C@H](NS(=O)(=O)c2ccc(F)cc2)CC1	Non-toxic	Non-toxic		10	0.01	Activity (Mus musculus [4]): 17 s; Activity (Mus musculus [5]): 52.8 s; Activity (Mus musculus [6]): 26.3 s; Activity (Mus musculus [7]): 19.2 s
CCC(=O)N[C@H]1CC[C@H](NC(=O)c2ccccc2)CC1	Non-toxic	Non-toxic	inactive			
CCC(=O)N[C@H]1CC[C@H](NC(=O)CC)CC1	Non-toxic	Non-toxic	inactive			
CC(=O)NC1CCN(S(=O)(=O)c2ccc(F)cc2)CC1 [SAPUNIFIRAM]	Non-toxic	Non-toxic		0.01	0.1	Activity (Mus musculus [10]): 14.5 s; Activity (Mus musculus [11]): 90.6 s; Activity (Mus musculus [12]): 19.1 s; Activity (Mus musculus [13]): 126.8 s
CCC(=O)N[C@H]1CC[C@H](NS(=O)(=O)c2ccc(F)cc2)CC1	Non-toxic	Non-toxic		1	0.1	Activity (Mus musculus [14]): 16.4 s; Activity (Mus musculus [12]): 16.9 s; Activity (Mus musculus [15]): 17.5 s; Activity (Mus musculus [13]): 56.3 s
CCC(=O)N1CCN2C(=O)c3ccccc3C2C1 (stereo not given)	Non-toxic	Non-toxic	inactive			
CC(=O)Nc1ccc(NS(=O)(=O)c2ccc(F)cc2)cc1	Non-toxic	Non-toxic	inactive			
O=C(Nc1ccc(NS(=O)(=O)c2ccc(F)cc2)cc1)c1ccccc1	Non-toxic	Non-toxic	inactive			
CC(C)S(=O)(=O)N(C)c1ccc(NC(=O)c2ccccc2)cc1	Non-toxic	Non-toxic		0.01		Activity (Mus musculus [10]): 20.6 s; Activity (Mus musculus [11]): 66.7 s
CC(C)S(=O)(=O)Nc1ccc(NC(=O)c2ccccc2)cc1	Non-toxic	Non-toxic		10	1	Activity (Mus musculus [16]): 22.1 s; Activity (Mus musculus [4]): 16.8 s; Activity (Mus musculus [6]): 88.1 s; Activity (Mus musculus [17]): 116.7 s
CCC(=O)N[C@H]1CC[C@@H](NC(=O)CC)CC1	Non-toxic	Non-toxic		1	10	Activity (Mus musculus [14]): 106.2 s; Activity (Mus musculus [18]): 34.8 s; Activity (Mus musculus [19]): 165.2 s; Activity (Mus musculus [15]): 17.8 s
CC(=O)N1CCN(C(=O)c2ccccc2)CC1	Non-toxic	Non-toxic		10		Activity (Mus musculus [4]): 11.3 s; Activity (Mus musculus [6]): 119 s
CC(C)S(=O)(=O)N(C)c1ccc(N(C)C(=O)c2ccccc2)cc1	Non-toxic	Non-toxic		0.01	1	Activity (Mus musculus [16]): 19.6 s; Activity (Mus musculus [10]): 20.7 s; Activity (Mus musculus [11]): 91.8 s; Activity (Mus musculus [17]): 123.6 s
CC(=O)Nc1ccc(NC(=O)c2ccccc2)cc1	Non-toxic	Non-toxic	inactive			
CC(C)S(=O)(=O)N(C)c1ccc(N(C)S(=O)(=O)c2ccc(F)cc2)cc1	Non-toxic	Non-toxic		0.01	1	Activity (Mus musculus [16]): 30 s; Activity (Mus musculus [10]): 18.8 s; Activity (Mus musculus [11]): 70.5 s; Activity (Mus musculus [17]): 158.6 s
CC(C)S(=O)(=O)N1CCN2C(=O)CCC2C1 (stereo not given)	Non-toxic	Non-toxic			10	Activity (Mus musculus [18]): 13.6 s; Activity (Mus musculus [19]): 61.5 s
CC(C)S(=O)(=O)Nc1ccc(N(C)C(=O)c2ccccc2)cc1	Non-toxic	Non-toxic		0.1	0.1	Activity (Mus musculus [20]): 21.6 s; Activity (Mus musculus [21]): 75.9 s; Activity (Mus musculus [12]): 17.3 s; Activity (Mus musculus [13]): 121 s
CC(=O)Nc1ccc(NS(=O)(=O)C(C)C)cc1	Non-toxic	Non-toxic	inactive			
CC(=O)N1CCN2C(=O)c3ccccc3C2C1 (stereo not given)	Non-toxic	Non-toxic	inactive			
CC(C)S(=O)(=O)Nc1ccc(N(C)S(=O)(=O)c2ccc(F)cc2)cc1	Non-toxic	Non-toxic		0.1	1	Activity (Mus musculus [20]): 20.2 s; Activity (Mus musculus [16]): 26.2 s; Activity (Mus musculus [21]): 103.6 s; Activity (Mus musculus [17]): 149.8 s
CC(=O)N[C@H]1CC[C@@H](NS(=O)(=O)c2ccc(F)cc2)CC1	Non-toxic	Non-toxic		1	10	Activity (Mus musculus [14]): 104.5 s; Activity (Mus musculus [18]): 32 s; Activity (Mus musculus [19]): 156.6 s; Activity (Mus musculus [15]): 19.1 s
CC(C)S(=O)(=O)N1CCN2C(=O)c3ccccc3C2C1 (stereo not given)	Non-toxic	Non-toxic		1		Activity (Mus musculus [14]): 85.5 s; Activity (Mus musculus [15]): 16.3 s
CCC(=O)N[C@H]1CC[C@@H](NS(=O)(=O)c2ccc(F)cc2)CC1	Non-toxic	Non-toxic		0.1	10	Activity (Mus musculus [20]): 16.8 s; Activity (Mus musculus [18]): 25.3 s; Activity (Mus musculus [19]): 162.9 s; Activity (Mus musculus [21]): 89.1 s
CC(C)S(=O)(=O)Nc1ccc(NS(=O)(=O)c2ccc(F)cc2)cc1	Non-toxic	Non-toxic		1	10	Activity (Mus musculus [14]): 76.3 s; Activity (Mus musculus [18]): 21.1 s; Activity (Mus musculus [19]): 125.2 s; Activity (Mus musculus [15]): 19.1 s
O=C(N[C@H]1CC[C@H](NS(=O)(=O)c2ccc(F)cc2)CC1)c1ccccc1	Non-toxic	Non-toxic	inactive			
O=C1c2ccccc2C2CN(S(=O)(=O)c3ccc(F)cc3)CCN12 (stereo not given)	Non-toxic	Non-toxic		0.1		Activity (Mus musculus [20]): 15.6 s; Activity (Mus musculus [21]): 74.5 s
CCC(=O)Nc1ccc(NS(=O)(=O)c2ccc(F)cc2)cc1	Non-toxic	Non-toxic	inactive			
